A selection: hits, their analogues and other compounds. The true share with any hit is near 3.1%.
UHRF1 MBD2 ctr = UHRF1 methyl-DNA binding inhibition. Q96T88. actives 0.75% (n = 370,000). AID 687016. UHRF1 binding to methylated oligo, TR-FRET. inhibition, % at 4.4 µM; in the data active = inhibition above about 21%;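 also: UHRF1 SRA domain binding a hemimethylated CpG hairpin DNA probe; 0% = median of test compound wells and 100% = reference inhibitor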
Target sequence (Q96T88 whole entry, looked up, the tested form may be a part): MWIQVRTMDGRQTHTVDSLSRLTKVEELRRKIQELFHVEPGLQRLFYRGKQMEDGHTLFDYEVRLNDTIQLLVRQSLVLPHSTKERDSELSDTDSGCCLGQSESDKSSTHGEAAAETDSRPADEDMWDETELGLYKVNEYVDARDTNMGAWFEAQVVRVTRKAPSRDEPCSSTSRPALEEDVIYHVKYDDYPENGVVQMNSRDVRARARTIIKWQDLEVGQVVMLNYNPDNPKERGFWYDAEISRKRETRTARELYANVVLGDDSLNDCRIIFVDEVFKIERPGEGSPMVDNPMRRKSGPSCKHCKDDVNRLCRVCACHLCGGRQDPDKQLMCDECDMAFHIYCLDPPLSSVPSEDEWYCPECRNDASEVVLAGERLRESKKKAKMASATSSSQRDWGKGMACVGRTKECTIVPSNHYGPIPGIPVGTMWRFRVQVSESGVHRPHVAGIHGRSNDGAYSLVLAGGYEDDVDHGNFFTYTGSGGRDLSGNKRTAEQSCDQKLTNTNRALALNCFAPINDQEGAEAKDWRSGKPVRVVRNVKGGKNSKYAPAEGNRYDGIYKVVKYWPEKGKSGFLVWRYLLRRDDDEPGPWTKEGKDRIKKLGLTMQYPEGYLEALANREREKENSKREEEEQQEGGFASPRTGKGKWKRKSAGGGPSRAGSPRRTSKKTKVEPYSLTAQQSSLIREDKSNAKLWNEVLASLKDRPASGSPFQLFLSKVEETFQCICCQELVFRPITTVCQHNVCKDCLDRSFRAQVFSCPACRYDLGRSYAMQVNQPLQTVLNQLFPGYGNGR
ATG4B inh = inhibitors of human ATG4B cysteine protease; Q9Y4P1; ATG4B cleavage of LC3-PLA2, NBD-HPC fluorescence, 1 h; inhibition, % at 8.33 µM; actives 0.51% (n = 340,000); in the data active = inhibition above about 40%
LEDGF integ inh = blocks HIV-1 LEDGF/p75-dependent DNA integration; TR-FRET IN-LEDGF/p75 DNA integration, Eu/Cy5; inhibition, % at 3.7 µM; actives 0.64% (n = 370,000);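 active = inhibition above the screen-wide mean plus 3 SD, cut at about 13% in these data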;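 also: signal is the Cy5 over europium emission ratio at 671 and 618 nm; 0% = plate median of compound wells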
MBD2 DNA inh = inhibitors of human MBD2 binding to methylated oligonucleotide; Q9UBB5; TR-FRET; inhibition, % at 4.4 µM; actives 0.31% (n = 370,000); in the data active = inhibition above about 13%
CSN inh = CSN deneddylation inhibition; Q92905; Purified CSN, SCF-Nedd8-OG deneddylation, fluorescence polarization; inhibition, % at 12.5 µM; actives 0.38% (n = 360,000); AID 651999;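 active = pattern-corrected inhibition above about 35%, with an unprinted fluorescence ratio check between 0.5 and 1.5, limit read from the data, passing the limit was not always enough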;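 also: 0% = enzyme with substrate and 100% = substrate without enzyme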
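test system = HEK293T-derived human Csn5 enzyme | amount = 0.24 nM Csn5 enzyme, final concentration | medium = Tris/NaCl/DTT buffer, pH 7.5 | schedule = 90 min reaction at room temperature | signal = FP | evaluation = inhibition of Csn5 cleavage, % | compound dosing = single dose of 12.5 µM compound with 0.25% DMSO | probe or stimulus = 10 nM SCFSkp2-Nedd8OG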
rCAG RNA binder = r(CAG) repeat RNA binding | TO-PRO-1 dye displacement fluorescence | inhibition, % at 3 µM | actives 1.3% (n = 370,000) | AID 651821;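 active = inhibition above the plate cutoff, the mean of all test compounds on that plate plus 3 SD, cut at about 35% in these data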;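 also: 0% = DMSO alone and 100% = 100 µM mitoxantrone as full dye displacement; higher means more dye released from RNA so lower well fluorescence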
* marks the source's active call; other numbers are inactive results; x = not tested or not shown.

SMILES	UHRF1 MBD2 ctr	ATG4B inh	LEDGF integ inh	MBD2 DNA inh	CSN inh	rCAG RNA binder
CCOC(=O)N1CCN(C(=O)C[C@H]2C[C@@]3(C(=O)OC)C(=C[C@H](C4CCCC4)O[C@@H]3C)N(CCC3=CCCCC3)C2=O)CC1	0.6	x	-2.2	3.7	x	3.6
O=c1c2ccccc2c(/C=N/NS(=O)(=O)c2ccccc2)c(O)n1-c1ccccn1	5.9	3.6	-0.8	1.8	79.7*	10.3
CC(C)COC(=O)c1ccccc1OC(=O)c1ccncc1	25.4*	-6.2	5.4	9.6	0.2	-5.1
CCOC(=O)Cn1cc(CN2C(C(=O)OC)CN(CCO)CCS2(=O)=O)nn1 (stereo unspecified)	7.0	x	5.2	3.7	x	-0.9
O=Cc1ccc(N2Cc3ccccc3C2)cc1	-14.2	7.6	17.6*	-3.9	0.7	5.9
COc1ccc2c(c1)CCCN2C(=O)C1CCCN(S(=O)(=O)c2ccc(C)c(C)c2)C1 (stereo unspecified)	2.2	x	-1.6	2.6	x	5.0
Fc1cccc(Cl)c1CNC(c1ccccc1)c1ccccc1	58.0*	7.4	2.1	-3.7	0.0	-6.6
CCn1cc(C(=O)NCCCN2CCN(C)CC2)c(=O)c2cc(S(=O)(=O)N3CCc4ccccc4C3)ccc21	41.4*	-10.7	-0.9	-5.7	0.8	-2.4
COc1ccc2c(C(c3ccccc3O)C3CCCN3S(=O)(=O)c3ccc(C)cc3)cn(C)c2c1 (stereo unspecified)	4.1	x	-4.9	2.9	x	11.4
N=C1/C(=C/c2ccc(-c3cccc(C(=O)O)c3)o2)C(=O)N=C2SC=C(c3ccccc3)N12	5.3	6.6	23.6*	7.2	77.2*	81.3*
COc1ccc(/C=N\NC(=O)c2ccc([N+](=O)[O-])c(C)c2)cc1COc1ccccc1C(N)=O	2.7	-2.5	0.1	4.3	35.0*	14.2
O=C(CCCN1C(=O)/C(=C/c2ccccc2)SC1=S)Nc1ccccc1O	2.7	13.9	-3.0	-1.2	-9.6	10.8
O=C(CC1C(=O)NCCN1Cc1c(F)cccc1Cl)NCCc1ccccn1 (stereo unspecified)	25.7*	-8.1	-1.2	4.1	-3.0	-2.7
Nc1ccc(CNC(=O)OCC2c3ccccc3-c3ccccc32)cc1	-1.7	4.9	-1.3	-2.4	-1.3	0.8
COc1cc(/C=C2/C(=O)NN(c3ccc(Cl)cc3)C2=O)ccc1OC(=O)c1ccco1	5.8	5.8	2.0	0.5	-3.4	76.3*
O=C(CSc1ccc(Br)cc1)Nc1ccccc1Oc1ccccc1	1.6	9.3	1.1	0.9	-0.3	3.8
C[C@H](O)[C@@H]1CN2CCc3ccc(N4CCOCC4)cc3[C@@H]2C[C@@H]1N(C)C(=S)NCCc1ccccc1	-1.2	x	-4.6	1.2	x	2.8
COc1cc2c(cc1OC)C(c1ccccc1)NC(C)(C)C2 (stereo unspecified)	45.7*	-10.1	-4.6	-1.1	2.7	-2.7
C=CCN(CC#CCN(C)C(=O)c1cccn1C(=O)OC(C)(C)C)Cc1ccc(OC)cc1OC	1.2	x	6.2	2.4	x	-1.9
O=[N+]([O-])c1ccc(OCCCN2CCC(C(O)(c3ccccc3)c3ccccc3)CC2)c(Cl)c1	-1.8	x	2.9	-5.2	x	1.8
O=C(Nc1ccncc1)c1ccc2c(c1)C(=O)N(C1CCCCC1)C2=O	25.9*	-9.8	0.7	0.7	-2.7	0.8
O=C(O)Cc1sc(Nc2ccccc2)nc1-c1cccs1	-6.1	1.9	2.5	-6.6	50.9*	15.7
Cc1cccc(NC(=O)CSc2nnc(-c3ccco3)c(-c3ccco3)n2)c1	0.6	8.7	12.1	1.2	24.9	41.8*
COc1ccc(CNC(=O)OC2CC3CC2[C@H]2CCCCN2C3)cc1 (stereo partly specified)	1.2	x	1.7	5.3	x	4.1
CC(=O)N1CCN(C2=NC(=O)N(c3ccc(Br)cc3)C(=O)C2)CC1	-2.1	x	-1.4	1.4	x	5.3
SMILES	UHRF1 MBD2 ctr	ATG4B inh	LEDGF integ inh	MBD2 DNA inh	CSN inh	rCAG RNA binder
Fc1ccc(Nc2nc(-c3ccncc3)cs2)cc1	28.1*	-2.4	11.7	4.8	-4.7	2.0
CCOc1cc(C(=O)NC(C)CC)cc(OCC)c1OCC (stereo unspecified)	26.9*	-5.7	-0.1	2.6	2.0	-8.1
C[C@H]1[C@H](N)CC[C@@]23CCCN2C(=O)CCC[C@@H]13	0.9	x	5.3	7.5	x	x
Cn1ccc(/C=N/N=C2/NC(=O)CS2)n1	36.7*	-2.0	2.1	-5.5	2.4	1.8
COc1cccc2c(NCc3ccccc3)nc(-n3c(N)nc4ccccc43)nc12	-2.2	x	-4.4	5.5	x	x
CCOc1ccc(/C=N/n2c(-c3ccccc3)n[nH]c2=S)cc1	-1.8	5.1	-4.3	5.7	-0.3	18.0
CCC1CCc2sc(C(=O)N(C)CC(=O)Nc3cccc(OC)c3)cc2C1 (stereo unspecified)	66.2*	-10.7	3.0	-5.2	-4.7	3.9
O=C1NC[C@H](CC2CCCCC2)N(CCc2cccc3ccccc23)C1=O	-2.7	x	4.6	6.1	59.7*	2.6
C[C@H]1[C@@H](N(C)CC2CCCCC2)CC[C@@]23CCCN2C(=O)CCC[C@@H]13	-2.6	x	1.7	-2.1	x	x
O=C(COc1ccccc1)Nc1nnc(S(=O)(=O)N2CCCC2)s1	-0.7	-1.4	-0.2	0.5	-2.4	21.2
COC(=O)[C@]12CCCCC=C1N(Cc1ccc(OC)cc1)C(=O)[C@@H]2CC(=O)NCc1ccc(C)o1	-0.4	x	-1.2	0.9	x	2.3
Oc1ccccc1-c1ccn[nH]1	-0.1	-9.1	-0.9	3.9	1.6	0.6
CCOC(=O)c1c(NC(=O)COC(=O)CCOc2ccc(OCC)cc2)sc(C(=O)N(C)C)c1C	x	-5.3	x	x	120.6*	x
COc1ccc(-c2nc3c(Cl)cc(C(F)(F)F)cn3c2Cc2cccc(F)c2)cc1OC	24.8*	x	-1.1	2.8	0.9	8.2
CCOc1ccc(NC(=O)N2CCC(C(=O)c3ccc(F)cc3)CC2)cc1	21.5*	-17.5	-0.6	7.7	-2.2	-7.3
O=C(NC(Cc1ccccc1)C(=O)O)/C(=C\c1ccc(Cl)cc1)NC(=O)c1ccccc1 (stereo unspecified)	28.0*	-13.9	-3.0	-2.5	-13.8	18.4
CCc1ccc(S(=O)(=O)/N=C2\C=C(Nc3ccc(C(=O)O)cc3)C(=O)c3ccccc32)cc1	8.5	25.4	28.8*	-5.6	6.1	88.8*
CSc1nccc(-c2nn(-c3ccc(C)cc3)ccc2=O)n1	23.4*	-10.1	3.2	9.2	6.0	-4.2
CCCNC(=O)C1(C)CCN(C(=O)c2cc(C)nn2C(C)(C)C)C1 (stereo unspecified)	3.1	x	1.5	-3.6	-2.2	-1.8
Cc1ccc(-n2nc3c(N4CCC(C(=O)N5CCCCCC5)CC4)nnc(C)c3c2C)cc1	x	70.8*	x	x	3.3	x
CCCCCCCCN1C(=O)[C@@H](CC(=O)NCCCOC)C[C@@]2(C(=O)OC)C1=C[C@H](C(C)C)O[C@@H]2C1CC1	-1.7	x	10.8	-7.7	x	0.0

Source: PubChem BioAssay (several laboratories)
